Shown are actives, neighbours in structure and some others; about 3.5% of the full set was active somewhere.
RGS4 act: RGS4 potentiation or activation. HEK293 M3R/inducible RGS4, carbachol calcium flux Fluo4; hits give low values. B-score at 10 µM. 0.92% of 310,000 active;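 active = B-score of the integrated calcium signal more than 4 SD below the library mean, with starting fluorescence not abnormally high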;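 also: negative B-score means reduced calcium response which marks RGS4 activation or potentiation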
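Material: Inducible-RGS4 HEK293 cells carrying M3 receptor; also added: carbachol at ECmax as muscarinic agonist stimulus; incubation: compound preincubation 20 min at room temperature before agonist; signal: Fluo4-AM (2 µM) calcium-flux fluorescence, kinetic read; measure: integrated calcium ratio converted to B score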
MrgX1 ag: activates human MrgX1 receptor signaling; Q96LB2; MrgX1-HEK293 cells, Fluo-4 calcium fluorescence, agonist mode; hits give high values; B-score at 10 µM; 0.44% of 310,000 active; AID 588627;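 active = calcium response B-score plate-corrected fluorescence ratio at least 3 library SD, with starting fluorescence B-score inside 5 SD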
Target sequence (Q96LB2 whole entry, looked up): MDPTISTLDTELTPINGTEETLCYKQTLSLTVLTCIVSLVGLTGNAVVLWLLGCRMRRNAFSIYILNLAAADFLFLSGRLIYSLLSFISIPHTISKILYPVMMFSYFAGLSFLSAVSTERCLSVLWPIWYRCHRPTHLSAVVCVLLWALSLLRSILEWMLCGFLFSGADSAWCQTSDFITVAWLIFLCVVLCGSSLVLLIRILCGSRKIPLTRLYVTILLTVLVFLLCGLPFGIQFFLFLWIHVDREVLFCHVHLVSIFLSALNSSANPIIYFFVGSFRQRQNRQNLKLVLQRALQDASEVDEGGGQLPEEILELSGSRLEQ
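Test system: HEK293 cells stably expressing human MrgX1 receptor; Input: fifteen thousand cells per well; Dosing: compound delivered in addition one of three; Schedule: overnight seeding, then 1 h dark dye loading; Technique: Fluo-4 NW calcium fluorescence; Measure: B-scored fluorescence response ratio; Controls: positive and negative controls per plate.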
MrgX1 antagonist: human MrgX1 receptor antagonism, primary screen; 1.3% of 310,000 active; MRGX1-HEK293 calcium flux, Fluo-4, BAM8-22 antagonism; hits give low values; Q96LB2; B-score at 10 µM;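 active = calcium-response B-score plate-corrected more than 3 library SD below zero, starting fluorescence within 5 deviations, no agonist response on first addition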;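 also: peak minus trough fluorescence over baseline after final BAM8-22 challenge near maximal dose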
RGS4 inh: human RGS4 inhibition; P49798; HEK293 M3R/RGS4 inducible, Fluo-4 calcium flux; hits give high values; triggered by carbachol at its EC20; B-score at 10 µM; 0.45% of 310,000 active; AID 463165;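 active = B-score, a plate-corrected calcium signal, over three deviations above library mean, with baseline fluorescence within five deviations of library mean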;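 also: RGS4 expression induced by doxycycline in cells with stable M3 receptor; B-score is computed from the integrated fluorescence ratio over baseline after carbachol; higher B-score means a larger calcium signal and so more RGS4 inhibition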
Target sequence (P49798 whole entry, looked up): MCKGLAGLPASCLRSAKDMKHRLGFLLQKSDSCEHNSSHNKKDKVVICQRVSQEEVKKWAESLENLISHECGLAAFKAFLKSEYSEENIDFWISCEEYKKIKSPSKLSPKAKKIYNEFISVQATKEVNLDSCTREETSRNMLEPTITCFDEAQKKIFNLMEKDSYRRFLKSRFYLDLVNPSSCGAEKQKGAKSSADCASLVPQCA
MrgX1 allo act: human MrgX1 positive allosteric modulation, primary screen; Q96LB2; MrgX1-HEK293, Fluo-4 calcium flux, FDSS; hits give high values; B-score at 10 µM; 0.63% of 310,000 active; AID 588675;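 active = plate-corrected calcium response at least 3 library SD above typical, normal starting fluorescence, not activating the receptor alone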;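 also: compound read alongside a low EC10 to EC30 dose of BAM8-22 agonist; peak minus trough fluorescence over baseline measured at the second addition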
MrgX1 antag conf: confirmation of human MrgX1 receptor antagonists | remaining BAM8-22 calcium response % of control (hits give low values), % at 10 µM | 19% of 2,300 active | AID 602420 | MrgX1-HEK293, BAM8-22 calcium flux, Fluo-4; hits give low values | shares compounds with MrgX1 antagonist;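 active = remaining agonist calcium response no higher than 100% minus 3 SD of agonist-only control wells, with starting fluorescence near control levels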;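 also: agonist BAM8-22 given at a near maximal EC90 to ECmax level; peak minus minimum fluorescence divided by baseline after agonist addition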
HEK293 Ca flux: MrgX1 antagonist counter-screen hit in parental HEK293 cells. shares compounds with MrgX1 antagonist. Fluo-4 calcium fluorescence, FDSS. fluorescence ratio F(max-min)/F0 at 10 µM. 2% of 4,000 active. AID 624111;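 active = duplicate-averaged calcium fluorescence ratio at least three times the standard deviation of buffer wells, a nonspecific response in parental cells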
HEK293 Ca counter: MrgX1 allosteric activator counter-screen hit in parental HEK293 cells | shares compounds with MrgX1 antagonist | parental HEK293 calcium flux, Fluo-4 fluorescence ratio; hits give high values | fluorescence ratio F(max-min)/F0 at 10 µM | 0.4% of 4,000 active;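 active = calcium fluorescence ratio, averaged over duplicates, at least 3 SD of the buffer-well ratio, meaning a nonspecific response in receptor-free cells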;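 also: untransfected parental HEK293 lacking MrgX1 used as counterscreen for MrgX1 allosteric activators; fluorescence change taken during the second addition on a kinetic imager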
HEK293 Ca cntr2: activity in parental HEK293 cells lacking MrgX1 receptor. shares compounds with MrgX1 antagonist. Fluo-4 calcium fluorescence (FDSS); hits give high values. fluorescence ratio F(max-min)/F0 at 10 µM. 8.7% of 4,000 active;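 active = calcium fluorescence ratio at least three times the spread of buffer wells, meaning a non-specific response in parental cells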
Numbers stand for hits; – = inactive; · = no result given.

SMILES	RGS4 act	MrgX1 ag	MrgX1 antagonist	RGS4 inh	MrgX1 allo act	MrgX1 antag conf	HEK293 Ca flux	HEK293 Ca counter	HEK293 Ca cntr2
O=C(O)c1ccccc1-c1ccccc1C(=O)Nc1ccccc1	–	–	–	–	–	·	·	·	·
COc1ccc(-c2noc(CSc3nc(N)c(-c4ccccc4)c(=O)[nH]3)n2)cc1	–	–	-7.1	–	–	75%	–	–	–
CNCc1ccccc1OCC(=O)Nc1ccccc1	–	–	-4.6	–	–	–	–	–	–
CCN1CCN(c2ccc(S(=O)(=O)N3CCCCC3)cc2NC(=O)c2cccc(OC(F)F)c2)CC1	–	–	–	–	–	·	·	·	·
CN1CCN(S(=O)(=O)c2cccc(C(=O)Nc3ccccc3N3CCCC3)c2)CC1	–	–	-4.6	–	–	–	–	–	–
Cc1ccc2nc(SCC(=O)Nc3cc(C)on3)[nH]c2c1	–	–	–	–	–	·	·	·	·
CC(C)(C)c1ccc(-c2conc2N)cc1	–	–	–	–	–	·	·	·	·
O=C1NC2=C(C(=O)CCC2)C(c2ccc3ncccc3c2)N1 (stereo not given)	–	–	–	–	–	·	·	·	·
COc1ccccc1CN=Cc1[nH]c2ccc(Br)c(Cl)c2c1O	–	–	–	–	–	·	·	·	·
O=c1[nH][nH]c(C(F)(F)F)c1C=NCc1cccs1	–	–	–	–	–	·	·	·	·
O=C(O)Cn1nc(-c2ccccc2)cc1-c1ccccc1	–	–	-5.63	–	–	–	–	–	–
Cc1ccc(Cl)cc1NC(=O)[C@@H]1CCC(=O)N1C1OC(=O)c2ccccc21 (stereo not given in full)	–	–	-9.9	–	–	84%	–	–	–
C=CCn1c(SCc2cccc(C#N)c2)nnc1-c1ccccc1O	–	–	-4.6	–	–	–	–	–	–
O=C(Cn1nnc(-c2ccccc2)n1)Nc1cccc(S(=O)(=O)N2CCOCC2)c1	–	–	-4.8	–	–	70%	–	–	–
O=C(NCC(c1cccnc1)N1CCN(c2ccccc2F)CC1)c1cccc(Cl)c1 (stereo not given)	–	–	–	–	–	·	·	·	·
CCOC(=O)c1ccc(S(=O)(=O)NNC(=O)COc2ccccc2C)cc1	–	–	–	–	–	·	·	·	·
OCC1CCCCN1CC(O)COC(c1ccc(F)cc1)c1ccc(F)cc1 (stereo not given)	–	–	–	–	–	·	·	·	·
O=S(=O)(NC1c2cccc3cccc(c23)C1Sc1ncccn1)c1ccc(Cl)cc1 (stereo not given)	–	–	-4.7	–	–	–	–	–	–
CCNC(=O)COC(=O)/C=C/c1ccccc1[N+](=O)[O-]	–	–	–	–	–	·	·	·	·
Cc1ccccc1Cc1c(C)nc2ncnn2c1C	–	–	-7.8	–	–	–	–	–	–
O=C(Nc1ccc(C(=O)O)cc1)Nc1ccc([N+](=O)[O-])cc1	–	–	–	–	–	·	·	·	·
CSc1nc2sc3c(c2c(=O)n1C1CCCCC1)CCN(C)C3	–	–	–	–	–	·	·	·	·
Cc1cc(C)n2ncc(C(=O)Nc3cccc(O)c3)c2n1	–	–	-5.9	–	–	–	–	–	–
Cc1ccc(NC(=O)Nc2ccc(F)c(Cl)c2)cc1	–	–	-6.8	–	–	62%	–	–	–
COCCN1Cc2cccc(C(=O)Nc3ccc(C)cc3)c2C1=O	–	–	-7.6	–	–	81%	–	–	–
SMILES	RGS4 act	MrgX1 ag	MrgX1 antagonist	RGS4 inh	MrgX1 allo act	MrgX1 antag conf	HEK293 Ca flux	HEK293 Ca counter	HEK293 Ca cntr2
COn1c2c(c3c4nonc4ccc31)CCCC2	–	–	–	–	–	·	·	·	·
O=C1c2ccccc2-c2onc3ccc(Oc4ccccc4)c1c23	–	–	-7.4	–	–	74%	–	–	–
CN1CCN(C2=Nc3c(Cl)cc(Cl)c4cccc2c34)CC1	–	–	-5.8	–	–	–	–	–	49
Cc1nc2nc(C)c(CCC(=O)N3CCOCC3)c(C)n2n1	–	–	-5.3	–	–	–	–	–	68
O=C(O)c1ccccc1NS(=O)(=O)c1cccc(C(F)(F)F)c1	–	–	–	–	–	·	·	·	·
O=C(NCCc1ccc(Cl)cc1)/C(=C/c1cccnc1)NC(=O)c1ccccc1	–	–	–	–	–	·	·	·	·
CC(C)CNc1c(N)c(=O)oc2ccccc12	–	–	–	–	–	·	·	·	·
CCOC(=O)c1ccc(-n2[nH]c(-c3ccccc3)cc2=O)cc1	–	–	-5.85	–	–	71.3%	–	–	–
Cc1ccc(C)c(NC(=S)N2CCN(CCO)CC2)c1	–	–	-4.8	–	–	–	–	–	–
O=C(NC1=NCCS1)c1cccc(S(=O)(=O)N2CCc3ccccc32)c1	–	–	-4.9	–	–	–	–	–	–
CC(NS(=O)(=O)c1ccccc1)C(=O)Nc1ccc2c(c1)OCCO2 (stereo not given)	–	–	–	–	–	·	·	·	·
CCOC(=O)C1CCCN(C(=O)Cc2ccc(OC)c(OC)c2)C1 (stereo not given)	–	–	-4.8	–	–	–	–	–	–
CC(C)CN(CC(C)C)S(=O)(=O)N1CCC(C(=O)NCc2ccc(F)cc2)CC1	–	–	–	–	–	·	·	·	·
CCN(CC)c1ccc(C=Nc2ccc(N(C)C)cc2)c(O)c1	–	–	-4.6	–	–	66%	–	–	–
CCN(Cc1ccccc1)S(=O)(=O)c1cn(C)cn1	–	–	–	–	–	·	·	·	·
Cc1ccc(-c2ccccc2)n1-c1ccc(C(=O)O)cc1	–	–	-4.62	–	–	78.3%	–	–	–
C=CCn1c(C)cc(C(=O)CSc2nc3ccccc3[nH]2)c1C	–	–	-6.7	–	–	71%	–	–	–
Cc1cccc(N=Cc2[nH]c3ccc(Br)c(Cl)c3c2O)c1	·	–	-5.88	·	–	–	0.177	–	–
Cc1cc(-c2ccccc2N)n[nH]1	–	–	-6.4	–	–	–	–	–	–
CC(NC(=O)CSc1nc2ccc(N)cc2s1)c1ccccc1 (stereo not given)	–	–	-5.5	–	–	–	–	–	–
Cn1cccc1/C=C1\SC(=Nc2ccccc2)NC1=O	–	–	–	–	–	·	·	·	·
COCCn1c(SCc2ccc(F)cc2)nc2ccccc2c1=O	–	–	–	–	–	·	·	·	·
